Reference: ChEMBL document CHEMBL1150351, “Design, synthesis, and biological evaluation of new-generation taxoids” (J Med Chem, 2008)
pIC50: −log10 of the molar value. Calls of active or inactive are those of the source. The calls are words filed in the database; no cut-off is given here.

What was measured:
[1] = Cytotoxicity against multidrug resistant Pgp expressing human LCC6 cells after 72 hrs by sulforhodamine B test; assay type: functional, cell-based; settings: LCC-6, 72 h
[2] = Cytotoxicity against multidrug resistant Pgp expressing human NCI/ADR cells after 72 hrs by sulforhodamine B test; assay type: functional, cell-based; settings: NCI/ADR-RES
[3] = species: Bos taurus; assay: Induction of calf brain tubulin polymerization at 10 uM by spectrophotometric assay
Outline: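 Calf brain microtubule protein diluted to 1 mg/mL in MES buffer with 3 M glycerol; taxoid at 10 µM. Assembly followed at 37 °C as turbidity change at 350 nm. 6 mM CaCl2 added after 50 min to follow depolymerization. Tubulin is 85% of the protein. Runs used either centrifuged tubulin or tubulin used as stored, with 1 mM GTP in some runs.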

[4] = tested on: MCF7; assay: Cytotoxicity against Pgp deficient human MCF7 cells after 72 hrs by sulforhodamine B test; assay type: functional, cell-based; settings: MCF7, 72 h
[5] = Cytotoxicity against Pgp deficient human LCC6 cells after 72 hrs by sulforhodamine B test; assay type: functional, cell-based; settings: C6, 72 h
[6] = tested on: MCF7; assay: Resistance index, Ratio of IC50 for multidrug resistant Pgp expressing human NCI/ADR cells to IC50 for Pgp deficient human MCF7 cells; assay type: functional; set-up: reference not given here
[7] = species: Bos taurus; assay: Induction of calf brain tubulin polymerization at 10 uM in absence of GTP by spectrophotometric assay
[8] = tested on: C6; assay: Resistance index, Ratio of IC50 for multidrug resistant Pgp expressing human LCC6 cells to IC50 for Pgp deficient human LCC6 cells; assay type: functional; set-up: reference not given here
[9] = tested on: CFPAC-1; assay: Cytotoxicity against multidrug resistant human CFPAC1 cells after 72 hrs by MTT assay; assay type: functional, cell-based; settings: CFPAC-1, 72 h
Outline: (§1)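 Pancreatic lines were cultured per ATCC, seeded at 2.5 × 10^4 cells/well and allowed to adhere overnight. The medium was replaced with drug diluted from a 10 mM DMSO stock, or vehicle, for 72 h, in triplicate, with at least three independent trials. MTT at 0.5 mg/mL was added for 3 h, formazan was dissolved in acidified isopropanol, and A570 was read. IC50 came from sigmoid-Emax nonlinear regression.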

[10] = tested on: DLD-1; assay: Antitumor activity against Pgp expressing multidrug resistant human DLD1 cells xenografted SCID mouse assessed as tumor growth delay at 10 mg/kg, iv administered for 3 days; assay type: functional
Outline: (§2)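 Female SCID mice (6-8 weeks), 5 per treated group, 10 untreated controls, bearing DLD-1 (Pgp+) human colon xenografts. Dosing was iv by tail vein from day 5 after implant, ×3. Stock was 30 mg/mL in Tween-80/ethanol 1:1, diluted in 0.9% saline. Caliper volume V=0.4·l·w² every 3-4 days. Growth delay was time to 600 mm3, interpolated from log(volume) vs time. Cox-Mantel test was used versus control. Cure meant no palpable tumor on day 167.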

[11] = tested on: PANC-1; assay: Cytotoxicity against multidrug resistant human PANC1 cells after 72 hrs by MTT assay; assay type: functional, cell-based; settings: PANC-1, 72 h; outline: as §1
[12] = Cytotoxicity against human primary pancreatic ductal cells after 72 hrs by MTT assay; assay type: cell-based
[13] = species: Bos taurus; assay: Induction of calf brain tubulin polymerization at 10 uM after 12 mins in presence of GTP by spectrophotometric assay
Outline: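 Calf brain microtubule protein, 1 mg/mL in MES buffer with 3 M glycerol, was assembled at 37 °C with 1 mM GTP and 10 µM drug. Turbidity was followed at 350 nm. Tubulin stored in liquid nitrogen was centrifuged just before use and adjusted to 1 mg/mL. CaCl2 (6 mM) was added at 50 min to follow depolymerization.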

[14] = tested on: DLD-1; assay: Antitumor activity against Pgp expressing multidrug resistant human DLD1 cells xenografted SCID mouse assessed as tumor growth delay at 20 mg/kg, iv administered for 3 days; assay type: functional; outline: as §2
[15] = Cytotoxicity against paclitaxel resistant human 1A9PTX10 cells expressing class 1 beta-tubulin mutant after 72 hrs; assay type: functional, cell-based; settings: 1A9/ptx-10, 72 h
[16] = tested on: CFPAC-1; assay: Antitumor activity against mdr1 expressing multidrug resistant human CFPAC1 cells xenografted Swiss mouse assessed as reduction in tumor volume at 20 mg/kg, iv administered for 3 days after 8 weeks; assay type: functional, organism-based; set-up: dose 20 mg/kg
Outline: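 CFPAC-1 (mdr1-high) pancreatic cells, 1 × 10^6 in 200 µL PBS, were injected into both flanks. Treatment began on day 19 at about 100 mm3. Dosing was iv by tail vein on days 19, 22 and 25 at 20 mg/kg each (60 mg/kg total). Stock was 30 mg/mL in Tween-80/ethanol 1:1, diluted in PBS to 0.2 mL. Caliper volume was V=0.4·l·w².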

[17] = tested on: BXPC-3; assay: Cytotoxicity against multidrug resistant human BxPC3 cells after 72 hrs by MTT assay; assay type: functional, cell-based; settings: BXPC-3, 72 h; outline: as §1
[18] = tested on: DLD-1; assay: Antitumor activity against Pgp expressing multidrug resistant human DLD1 cells xenografted SCID mouse assessed as tumor growth at 10 mg/kg, iv administered for 3 days after 167 days; assay type: functional, organism-based; set-up: dose 10 mg/kg; outline: as §2
[19] = tested on: DLD-1; assay: Antitumor activity against Pgp expressing multidrug resistant human DLD1 cells xenografted SCID mouse assessed as tumor growth delay at 40 mg/kg, iv administered for 3 days; assay type: functional; outline: as §2
[20] = tested on: DLD-1; assay: Antitumor activity against Pgp expressing multidrug resistant human DLD1 cells xenografted SCID mouse assessed as tumor growth at 20 mg/kg, iv administered for 3 days after 167 days; assay type: functional, organism-based; set-up: dose 20 mg/kg; outline: as §2
[21] = Cytotoxicity against paclitaxel resistant human 1A9PTX22 cells expressing class 1 beta-tubulin mutant after 72 hrs; assay type: functional, cell-based; settings: 1A9/ptx-22, 72 h
[22] = tested on: MIA PaCa-2; assay: Cytotoxicity against multidrug resistant human MIAPaCa2 cells after 72 hrs by MTT assay; assay type: functional, cell-based; settings: MIA PaCa-2, 72 h; outline: as §1
[23] = tested on: A2780; assay: Cytotoxicity against human A2780 cells after 72 hrs; assay type: functional, cell-based; settings: A2780, 72 h
[24] = species: Bos taurus; assay: Induction of calf brain tubulin polymerization at 10 uM in after 5 mins in absence of GTP by spectrophotometric assay
[25] = tested on: Mus musculus; assay: Toxicity in Pgp expressing multidrug resistant human DLD1 cells xenografted SCID mouse at 20 mg/kg, iv administered for 3 days; assay type: organism-based, DLD-1; set-up: dose 20 mg/kg, route intravenous; settings: in vivo, 72 h
Outline: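 Female SCID mice with DLD-1 (Pgp+) colon xenografts, 5 per group. Dosing was iv by tail vein, 20 mg/kg ×3 from day 5 post-implant, in Tween-80/ethanol diluted with saline. Toxicity was counted as animals that died or lost more than 20% body weight.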

SMILES | pIC50 [1] | pIC50 [2] | pIC50 [4] | pIC50 [5] | Ratio IC50 [6] | Ratio IC50 [8] | other results
COC(=O)O[C@H]1C(=O)[C@@]2(C)[C@H]([C@H](OC(=O)c3cccc(OC)c3)[C@]3(O)C[C@H](OC(=O)[C@H](O)[C@H](C=C(C)C)NC(=O)OC(C)(C)C)C(C)=C1C3(C)C)[C@]1(OC(C)=O)CO[C@@H]1C[C@@H]2O | 8.80 | 8.85 | 9.40 | 9.22 | 3.5 | 2.7 | Activity [3]: Active; Activity [7]: Active
CC(=O)O[C@@]12CO[C@@H]1C[C@H](O)[C@@]1(C)C(=O)[C@H](OC(=O)C3CC3)C3=C(C)[C@@H](OC(=O)[C@H](O)[C@H](C=C(C)C)NC(=O)OC(C)(C)C)C[C@@](O)([C@@H](OC(=O)c4ccccc4)[C@H]21)C3(C)C | – | 8.41 | – | – | – | – | pIC50 [9]: 9.08; Activity [10]: 37 days; pIC50 [11]: 8.43; Activity [12]: Non-toxic; Activity [7]: Active; Activity [13]: 90%; Activity [14]: >150 days; pIC50 [15]: 8.05; Activity [16]: Active; pIC50 [17]: 8.98; Activity [18]: inactive; Activity [19]: >150 days; Activity [20]: Active; pIC50 [21]: 8.40; pIC50 [22]: 9.04; pIC50 [23]: 9.36
CCC(=O)O[C@H]1C(=O)[C@@]2(C)[C@H]([C@H](OC(=O)c3cccc(OC)c3)[C@]3(O)C[C@H](OC(=O)[C@H](O)[C@H](C=C(C)C)NC(=O)OC(C)(C)C)C(C)=C1C3(C)C)[C@]1(OC(C)=O)CO[C@@H]1C[C@@H]2O | – | 9.48 | 9.44 | 9.00 | – | – | pIC50 [9]: 9.05; Activity [24]: > 90%; pIC50 [11]: 7.65; Activity [7]: Active; pIC50 [15]: 8.44; pIC50 [17]: 8.52; pIC50 [21]: 8.41; pIC50 [22]: 9.17; pIC50 [23]: 9.12
CC(=O)O[C@H]1C(=O)[C@@]2(C)[C@H]([C@H](OC(=O)c3ccccc3)[C@]3(O)C[C@H](OC(=O)[C@H](O)[C@@H](NC(=O)c4ccccc4)c4ccccc4)C(C)=C1C3(C)C)[C@]1(OC(C)=O)CO[C@@H]1C[C@@H]2O [PACLITAXEL] | 6.46 | 6.52 | – | – | – | – | Activity [25]: Non-toxic; Activity [14]: 8 days; pIC50 [15]: 6.27; Activity [20]: inactive; pIC50 [21]: 6.79; pIC50 [23]: 8.86
CCC(=O)O[C@H]1C(=O)[C@@]2(C)[C@H]([C@H](OC(=O)c3cccc(OC)c3)[C@]3(O)C[C@H](OC(=O)[C@H](O)[C@H](C=C(C)C)NC(=O)C4CC4)C(C)=C1C3(C)C)[C@]1(OC(C)=O)CO[C@@H]1C[C@@H]2O | 7.76 | 8.11 | 9.30 | 8.96 | 15.6 | 16 | –
CCC(=O)O[C@H]1C(=O)[C@@]2(C)[C@H]([C@H](OC(=O)c3ccccc3)[C@]3(O)C[C@H](OC(=O)[C@H](O)[C@H](CC(C)C)NC(=O)C4CCCC4)C(C)=C1C3(C)C)[C@]1(OC(C)=O)CO[C@@H]1C[C@@H]2O | 7.19 | 7.54 | 8.64 | 8.20 | 12 | 10 | –
COc1cccc(C(=O)O[C@H]2[C@@H]3[C@]4(OC(C)=O)CO[C@@H]4C[C@H](O)[C@@]3(C)C(=O)[C@H](OC(=O)c3ccccc3OC)C3=C(C)[C@@H](OC(=O)[C@H](O)[C@H](C=C(C)C)NC(=O)OC(C)(C)C)C[C@]2(O)C3(C)C)c1 | 9.05 | 8.48 | 8.96 | 9.40 | 3 | 2.3 | –
CCC(=O)O[C@H]1C(=O)[C@@]2(C)[C@H]([C@H](OC(=O)c3ccccc3)[C@]3(O)C[C@H](OC(=O)[C@H](O)[C@H](CC(C)C)NC(=O)OC4CCCC4)C(C)=C1C3(C)C)[C@]1(OC(C)=O)CO[C@@H]1C[C@@H]2O | 7.85 | 8.06 | 8.89 | 8.59 | 6.8 | 5.4 | –
CCC(=O)O[C@H]1C(=O)[C@@]2(C)[C@H]([C@H](OC(=O)c3ccccc3)[C@]3(O)C[C@H](OC(=O)[C@H](O)[C@H](CC(C)C)NC(=O)OC4CCCCC4)C(C)=C1C3(C)C)[C@]1(OC(C)=O)CO[C@@H]1C[C@@H]2O | 7.74 | 7.85 | 8.85 | 8.32 | 10 | 3.8 | –
CCC(=O)O[C@H]1C(=O)[C@@]2(C)[C@H]([C@H](OC(=O)c3ccccc3)[C@]3(O)C[C@H](OC(=O)[C@H](O)[C@H](C=C(C)C)NC(=O)OC4CCCCC4)C(C)=C1C3(C)C)[C@]1(OC(C)=O)CO[C@@H]1C[C@@H]2O | 7.82 | 8.05 | 8.85 | 8.92 | 6.4 | 13 | –
CCC(=O)O[C@H]1C(=O)[C@@]2(C)[C@H]([C@H](OC(=O)c3cccc(OC)c3)[C@]3(O)C[C@H](OC(=O)[C@H](O)[C@H](C=C(C)C)NC(=O)C4CCC4)C(C)=C1C3(C)C)[C@]1(OC(C)=O)CO[C@@H]1C[C@@H]2O | 7.82 | 8.06 | 9.10 | 8.80 | 11 | 9.4 | –
CCC(=O)O[C@H]1C(=O)[C@@]2(C)[C@H]([C@H](OC(=O)c3ccccc3)[C@]3(O)C[C@H](OC(=O)[C@H](O)[C@H](C=C(C)C)NC(=O)C4=CCCC4)C(C)=C1C3(C)C)[C@]1(OC(C)=O)CO[C@@H]1C[C@@H]2O | 7.85 | 8.22 | 9.40 | 8.92 | 15 | 12 | –
